Laboratory results reported in ChEMBL document CHEMBL1795205, “The new 5- or 6-azapyrimidine and cyanuric acid derivatives of l-ascorbic acid bearing the free C-5 hydroxy or C-4 amino group at the ethylenic spacer: CD-spectral absolute configuration determination and biological activity evaluations” (Eur J Med Chem, 2011).
One block for each molecule: values may come before it.

Legend:
HepG2 = test: Cytostatic activity against human HepG2 cells assessed as inhibition of cell proliferation after 72 hrs by MTT assay; format: functional, cell-based; conditions: HepG2, 72 h
In short: (§1)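 Monolayer cells grown in DMEM with 10% FBS were seeded on day 0 at 3000–6000 cells/well, set by each line's doubling time. Agents were added the next step in five 10-fold dilutions (0.01–100) for 72 h, with DMSO ≤0.1% and a solvent control. MTT absorbance was converted to percentage growth versus untreated wells on the same plate. Where all PGs exceeded 50, the top concentration was reported as ">". ANOVA/Tukey, p<0.05.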

MCF7 [1] = test: Cytostatic activity against human MCF7 cells assessed as inhibition of cell proliferation after 72 hrs by MTT assay; format: functional, cell-based; conditions: MCF7, 72 h; in short: as §1
WI-38 = test: Cytotoxicity against human WI38 cells assessed as inhibition of cell proliferation after 72 hrs by MTT assay; format: cell-based; conditions: WI-38, 72 h; in short: as §1
SW-620 = test: Cytostatic activity against human SW620 cells assessed as inhibition of cell proliferation after 72 hrs by MTT assay; format: functional, cell-based; conditions: SW-620, 72 h; in short: as §1
HeLa [2] = test: Cytostatic activity against human HeLa cells assessed as inhibition of cell proliferation after 72 hrs by MTT assay; format: functional, cell-based; in short: as §1
MIA PaCa-2 = test: Cytostatic activity against human MIAPaCa2 cells assessed as inhibition of cell proliferation after 72 hrs by MTT assay; format: functional, cell-based; conditions: MIA PaCa-2, 72 h; in short: as §1
MCF7 [3] = test: Induction of cell cycle arrest in human MCF7 cells assessed as accumulation at G2/M phase at 5 uM after 24 hrs by flow cytometry (reference value: 15.9 +/- 2.7%); format: functional
In short: (§2)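 Cells were seeded at 3×10⁵ per well in 6-well plates and treated after overnight incubation for 24 and 48 h. They were trypsinized, washed three times in PBS, fixed in cold ethanol and stored at −20 °C. Pellets were washed twice in PBS and treated with RNase A at 37 °C for 15 min, then stained with PI for 30 min in the dark. DNA content was measured by flow cytometry.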

HeLa [4] = test: Induction of cell cycle arrest in human HeLa cells assessed as accumulation at S phase at 5 uM after 48 hrs by flow cytometry relative to control; format: functional; in short: as §2
HeLa [5] = test: Induction of cell cycle arrest in human HeLa cells assessed as accumulation at G2/M phase at 10 uM after 24 hrs by flow cytometry (reference value: 10.9 +/- 2.6%); format: functional; in short: as §2
HeLa [6] = test: Induction of cell cycle arrest in human HeLa cells assessed as accumulation at G2/M phase at 10 uM after 48 hrs by flow cytometry (reference value: 3.25 +/- 0.1%); format: functional; in short: as §2
HeLa [7] = test: Induction of cell cycle arrest in human HeLa cells assessed as accumulation at subG1 phase at 10 uM after 48 hrs by flow cytometry (reference value: 0.16 +/- 0.01%); format: functional; in short: as §2
MCF7 [8] = test: Induction of cell cycle arrest in human MCF7 cells assessed as accumulation at G2/M phase at 5 uM after 48 hrs by flow cytometry (reference value: 6.82 +/- 0.3%); format: functional; in short: as §2
HeLa [9] = test: Induction of cell cycle arrest in human HeLa cells assessed as accumulation at subG1 phase at 5 uM after 24 hrs by flow cytometry relative to control; format: functional; in short: as §2
MCF7 [10] = test: Induction of cell cycle arrest in human MCF7 cells assessed as accumulation at S phase at 10 uM after 48 hrs by flow cytometry (reference value: 40.9 +/- 5.7%); format: functional; in short: as §2
MCF7 [11] = test: Induction of cell cycle arrest in human MCF7 cells assessed as accumulation at S phase at 5 uM after 48 hrs by flow cytometry (reference value: 40.9 +/- 5.7%); format: functional; in short: as §2
MCF7 [12] = test: Induction of cell cycle arrest in human MCF7 cells assessed as accumulation at G1 phase at 10 uM after 24 hrs by flow cytometry (reference value: 50.7 +/- 3.1%); format: functional; in short: as §2
MCF7 [13] = test: Induction of cell cycle arrest in human MCF7 cells assessed as accumulation at S phase at 5 uM after 24 hrs by flow cytometry (reference value: 33.4 +/- 0.4%); format: functional; in short: as §2
MCF7 [14] = test: Induction of cell cycle arrest in human MCF7 cells assessed as accumulation at G2/M phase at 10 uM after 48 hrs by flow cytometry (reference value: 6.82 +/- 0.3%); format: functional; in short: as §2
MCF7 [15] = test: Induction of cell cycle arrest in human MCF7 cells assessed as accumulation at G1 phase at 10 uM after 48 hrs by flow cytometry (reference value: 52.3 +/- 6.1%); format: functional; in short: as §2
MCF7 [16] = test: Induction of cell cycle arrest in human MCF7 cells assessed as accumulation at subG1 phase at 10 uM after 48 hrs by flow cytometry (reference value: 0.51 +/- 0.01%); format: functional; in short: as §2
MCF7 [17] = test: Induction of cell cycle arrest in human MCF7 cells assessed as accumulation at G2/M phase at 10 uM after 24 hrs by flow cytometry (reference value: 15.9 +/- 2.7%); format: functional; in short: as §2
HeLa [18] = test: Induction of cell cycle arrest in human HeLa cells assessed as accumulation at G1 phase at 5 uM after 48 hrs by flow cytometry relative to control; format: functional; in short: as §2
MCF7 [19] = test: Induction of cell cycle arrest in human MCF7 cells assessed as accumulation at subG1 phase at 10 uM after 24 hrs by flow cytometry (reference value: 0.68 +/- 0.4%); format: functional; in short: as §2
MCF7 [20] = test: Induction of cell cycle arrest in human MCF7 cells assessed as accumulation at G1 phase at 5 uM after 48 hrs by flow cytometry (reference value: 52.3 +/- 6.1%); format: functional; in short: as §2
HeLa [21] = test: Induction of cell cycle arrest in human HeLa cells assessed as accumulation at subG1 phase at 10 uM after 24 hrs by flow cytometry (reference value: 0.49 +/- 0.2%); format: functional; in short: as §2
HeLa [22] = test: Induction of cell cycle arrest in human HeLa cells assessed as accumulation at G1 phase at 10 uM after 24 hrs by flow cytometry (reference value: 44.8 +/- 11.2%); format: functional; in short: as §2
HeLa [23] = test: Induction of cell cycle arrest in human HeLa cells assessed as accumulation at G2/M phase at 5 uM after 48 hrs by flow cytometry relative to control; format: functional; in short: as §2
MCF7 [24] = test: Induction of cell cycle arrest in human MCF7 cells assessed as accumulation at G1 phase at 5 uM after 24 hrs by flow cytometry (reference value: 50.7 +/- 3.1%); format: functional; in short: as §2
MCF7 [25] = test: Induction of cell cycle arrest in human MCF7 cells assessed as accumulation at S phase at 10 uM after 24 hrs by flow cytometry (reference value: 33.4 +/- 0.4%); format: functional; in short: as §2
MCF7 [26] = test: Induction of cell cycle arrest in human MCF7 cells assessed as accumulation at subG1 phase at 5 uM after 48 hrs by flow cytometry (reference value: 0.51 +/- 0.01%); format: functional; in short: as §2
HeLa [27] = test: Induction of cell cycle arrest in human HeLa cells assessed as accumulation at S phase at 5 uM after 24 hrs by flow cytometry relative to control; format: functional; in short: as §2
HeLa [28] = test: Induction of cell cycle arrest in human HeLa cells assessed as accumulation at G1 phase at 10 uM after 48 hrs by flow cytometry (reference value: 56.1 +/- 0.1%); format: functional; in short: as §2
HeLa [29] = test: Induction of cell cycle arrest in human HeLa cells assessed as accumulation at G2/M phase at 5 uM after 24 hrs by flow cytometry relative to control; format: functional; in short: as §2
HeLa [30] = test: Induction of cell cycle arrest in human HeLa cells assessed as accumulation at G1 phase at 5 uM after 24 hrs by flow cytometry relative to control; format: functional; in short: as §2
HeLa [31] = test: Induction of cell cycle arrest in human HeLa cells assessed as accumulation at S phase at 10 uM after 48 hrs by flow cytometry (reference value: 40.6 +/- 0.1%); format: functional; in short: as §2
HeLa [32] = test: Induction of cell cycle arrest in human HeLa cells assessed as accumulation at subG1 phase at 5 uM after 48 hrs by flow cytometry relative to control; format: functional; in short: as §2
HeLa [33] = test: Induction of cell cycle arrest in human HeLa cells assessed as accumulation at S phase at 10 uM after 24 hrs by flow cytometry (reference value: 44.4 +/- 8.7%); format: functional; in short: as §2
MCF7 [34] = test: Induction of cell cycle arrest in human MCF7 cells assessed as accumulation at subG1 phase at 5 uM after 24 hrs by flow cytometry (reference value: 0.68 +/- 0.4%); format: functional; in short: as §2

IC50 (HepG2): 1.98 µM
IC50 (MCF7 [1]): 2.03 µM
IC50 (SW-620): > 100 µM
IC50 (HeLa [2]): 7.2 µM
IC50 (MIA PaCa-2): 24.2 µM
SMILES: O=C1O/C(=C\Cn2ccc(NC(=O)c3ccccc3)nc2=O)C(OCc2ccccc2)=C1OCc1ccccc1
Activity (MCF7 [3]): 13.8%
Activity (HeLa [4]): 36.5%
Activity (HeLa [5]): 8.45%
Activity (HeLa [6]): 8.3%
Activity (HeLa [7]): 0.56%
Activity (MCF7 [8]): 13.9%
Activity (HeLa [9]): 0.04%
Activity (MCF7 [10]): 38%
Activity (MCF7 [11]): 35.6%
Activity (MCF7 [12]): 54.3%
Activity (MCF7 [13]): 28.3%
IC50 (WI-38): 8.49 µM
Activity (MCF7 [14]): 5.52%
Activity (MCF7 [15]): 56.6%
Activity (MCF7 [16]): 0.32%
Activity (MCF7 [17]): 6.54%
Activity (HeLa [18]): 60.8%
Activity (MCF7 [19]): 0.2%
Activity (MCF7 [20]): 50.6%
Activity (HeLa [21]): 0.2%
Activity (HeLa [22]): 37.9%
Activity (HeLa [23]): 2.8%
Activity (MCF7 [24]): 57.9%
Activity (MCF7 [25]): 39.2%
Activity (MCF7 [26]): 0.37%
Activity (HeLa [27]): 39.9%
Activity (HeLa [28]): 52.3%
Activity (HeLa [29]): 13.1%
Activity (HeLa [30]): 47.1%
Activity (HeLa [31]): 39.5%
Activity (HeLa [32]): 0.27%
Activity (HeLa [33]): 53.7%
Activity (MCF7 [34]): 0.42%

IC50 (HepG2): > 100 µM
IC50 (MCF7 [1]): > 100 µM
IC50 (SW-620): > 100 µM
IC50 (HeLa [2]): > 100 µM
IC50 (MIA PaCa-2): > 100 µM
SMILES: NC1(CCn2ncc(=O)[nH]c2=O)OC(=O)C(OCc2ccccc2)=C1OCc1ccccc1 (racemic)
IC50 (WI-38): > 100 µM

Second part, the molecule before the results:

SMILES: Nc1ncn(CCC2(N)OC(=O)C(OCc3ccccc3)=C2OCc2ccccc2)c(=O)n1 (racemic)
IC50 (HepG2): > 100 µM
IC50 (MCF7 [1]): > 100 µM
IC50 (WI-38): > 100 µM
IC50 (SW-620): > 100 µM
IC50 (HeLa [2]): > 100 µM
IC50 (MIA PaCa-2): > 100 µM

SMILES: Nc1ccn(CCC2(N)OC(=O)C(OCc3ccccc3)=C2OCc2ccccc2)c(=O)n1 (racemic)
IC50 (HepG2): > 100 µM
IC50 (MCF7 [1]): 32 µM
IC50 (WI-38): 88.9 µM
IC50 (SW-620): > 100 µM
IC50 (HeLa [2]): > 100 µM
IC50 (MIA PaCa-2): > 100 µM

SMILES: NC1(CCn2ccc(=O)[nH]c2=O)OC(=O)C(OCc2ccccc2)=C1OCc1ccccc1 (racemic)
IC50 (HepG2): > 100 µM
IC50 (MCF7 [1]): > 100 µM
IC50 (WI-38): > 100 µM
IC50 (SW-620): > 100 µM
IC50 (HeLa [2]): > 100 µM
IC50 (MIA PaCa-2): > 100 µM

SMILES: Nc1ccn(C[C@H](O)[C@H]2OC(=O)C(OCc3ccccc3)=C2OCc2ccccc2)c(=O)n1
IC50 (HepG2): 44.3 µM
IC50 (MCF7 [1]): 7.34 µM
IC50 (WI-38): 53.9 µM
IC50 (SW-620): > 100 µM
IC50 (HeLa [2]): > 100 µM
IC50 (MIA PaCa-2): > 100 µM

SMILES: O=C1O/C(=C\Cn2ncc(=O)[nH]c2=O)C(OCc2ccccc2)=C1OCc1ccccc1
IC50 (HepG2): 41.3 µM
IC50 (MCF7 [1]): 3.77 µM
IC50 (WI-38): 24.6 µM
IC50 (SW-620): 36.5 µM
IC50 (HeLa [2]): 45 µM
IC50 (MIA PaCa-2): 20.4 µM

SMILES: O=C1O/C(=C\Cn2c(=O)[nH]c(=O)[nH]c2=O)C(OCc2ccccc2)=C1OCc1ccccc1
IC50 (HepG2): 44.8 µM
IC50 (MCF7 [1]): 17.8 µM
IC50 (SW-620): > 100 µM
IC50 (HeLa [2]): > 100 µM
IC50 (MIA PaCa-2): 37.9 µM
